# Laboratory results: ChEMBL document CHEMBL2396536, “Curcuminoids block TGF-β signaling in human breast cancer cells and limit osteolysis in a murine model of breast cancer bone metastasis” (J Nat Prod, 2013)
# Active and inactive are the calls of the source. No cut-off for these calls is given here.
# Experiments:
# MDA-MB-231 [1] = test: Cytotoxicity against human MDA-MB-231 cells assessed as cell viability by MTT assay; format: cell-based
# Method in brief: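 MDA-MB-231 plated at 5 × 10^4 cells/cm2 and held overnight in DMEM with 10% FBS at 37°C and 5% CO2. Pre-incubated 4 h with compound in 2% FBS DMEM, then medium refreshed with TGF-β1 (5 ng/mL) for 24 h. Cell number read by MTT reduction.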
# Mus musculus [2] = test: Toxicity in human MDA-MB-231 cells xenografted athymic nude mouse left cardiac ventricle assessed as effect on liver weight at 50 mg/kg, ip administered every other day for 3 weeks (reference value: 1 +/- 0.10 gram); format: organism-based, Heart; parameters: dose 50 mg/kg, route intraperitoneal; conditions: in vivo, 504 h
# Mus musculus [3] = test: Toxicity in human MDA-MB-231 cells xenografted athymic nude mouse left cardiac ventricle assessed as effect on hematocrit at 25 mg/kg, ip administered every other day for 3 weeks (reference value: 30.2 +/- 1.5%); format: organism-based, Heart; parameters: dose 25 mg/kg, route intraperitoneal; conditions: in vivo, 504 h
# MDA-MB-231 [4] = test: Inhibition of osteolytic bone metastases in human MDA-MB-231 cells xenografted in athymic nude mouse left cardiac ventricle assessed as reduction of bone lysis at 25 to 50 mg/kg, ip administered every other day for 3 weeks measured on day 21; format: functional, Heart left ventricle; conditions: dose mg/kg 25-50; route intraperitoneal
# Method in brief: (§1)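 Four-week female athymic nude mice inoculated with 1 × 10^5 MDA-MB-231 cells in 0.1 mL PBS into the left cardiac ventricle. Dosed ip at 25 or 50 mg/kg or vehicle every other day from day 1 for 21 days, n = 11/group. Lytic lesion area quantified on radiographs on days 12, 16 and 21. Two-way ANOVA with Bonferroni.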
# Mus musculus [5] = test: Toxicity in human MDA-MB-231 cells xenografted athymic nude mouse left cardiac ventricle assessed as effect on platelets at 50 mg/kg, ip administered every other day for 3 weeks (reference value: 513 +/- 54 K/uL); format: organism-based, Heart; parameters: dose 50 mg/kg, route intraperitoneal; conditions: in vivo, 504 h
# [6] = biological target: MAP kinase p38 (Homo sapiens) (UniProt O15264+Q15759+Q16539+P53778); test: Inhibition of TGF-beta-induced p38 phosphorylation in human MDA-MB-231 cells treated 12 hrs before TGF-beta challenge measured after 1 hr by Western blotting; format: cell-based
# Method in brief: (§2)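 Subconfluent MDA-MB-231 pre-treated 12 h with compound (80 μM), then TGF-β (5 ng/mL) for 1 h. RIPA whole-cell lysates (18 μg) run on SDS-PAGE and transferred to PVDF. Probed with rabbit anti-phospho-Smad2, phospho-Smad3, phospho-p38 or Ets-1 (1:1000, overnight, 4 °C). β-actin used as loading control. Chemiluminescent detection; three independent experiments.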
# Mus musculus [7] = test: Toxicity in human MDA-MB-231 cells xenografted athymic nude mouse left cardiac ventricle assessed as effect on white blood cells at 25 mg/kg, ip administered every other day for 3 weeks (reference value: 5.84 +/- 1.3 K/uL); conditions: in vivo, 504 h
# Mus musculus [8] = test: Toxicity in human MDA-MB-231 cells xenografted athymic nude mouse left cardiac ventricle assessed as effect on hematocrit at 50 mg/kg, ip administered every other day for 3 weeks (reference value: 30.2 +/- 1.5%); format: organism-based, Heart; parameters: dose 50 mg/kg, route intraperitoneal; conditions: in vivo, 504 h
# Mus musculus [9] = test: Effect on orthotopic tumor mass in human MDA-MB-231 cells xenografted athymic nude mouse mammary fat pad at 25 to 50 mg/kg, ip administered every other day for 3 weeks
# [10] = biological target: Mothers against decapentaplegic homolog 2 (Homo sapiens) (UniProt Q15796); test: Inhibition of TGF-beta-induced Smad2 phosphorylation in human MDA-MB-231 cells treated 12 hrs before TGF-beta challenge measured after 1 hr by Western blotting; format: cell-based; method in brief: as §2
# Chain of Mothers against decapentaplegic homolog 2 (Homo sapiens) (Q15796 whole entry): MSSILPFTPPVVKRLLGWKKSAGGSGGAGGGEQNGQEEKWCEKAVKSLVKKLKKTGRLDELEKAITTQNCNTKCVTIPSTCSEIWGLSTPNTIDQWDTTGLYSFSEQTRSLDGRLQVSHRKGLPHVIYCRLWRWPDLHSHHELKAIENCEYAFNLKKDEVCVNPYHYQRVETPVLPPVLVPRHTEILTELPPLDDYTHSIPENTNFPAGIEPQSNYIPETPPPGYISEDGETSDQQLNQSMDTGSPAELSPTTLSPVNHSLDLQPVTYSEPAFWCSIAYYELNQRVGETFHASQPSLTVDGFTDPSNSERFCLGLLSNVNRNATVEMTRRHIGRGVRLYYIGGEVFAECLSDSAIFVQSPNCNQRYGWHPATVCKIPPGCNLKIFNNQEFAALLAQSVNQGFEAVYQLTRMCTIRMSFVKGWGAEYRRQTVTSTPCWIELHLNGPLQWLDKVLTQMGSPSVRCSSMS
# Mus musculus [11] = test: Toxicity in human MDA-MB-231 cells xenografted athymic nude mouse left cardiac ventricle assessed as effect on platelets at 25 mg/kg, ip administered every other day for 3 weeks (reference value: 513 +/- 54 K/uL); format: organism-based, Heart; parameters: dose 25 mg/kg, route intraperitoneal; conditions: in vivo, 504 h
# MDA-MB-231 [12] = test: Inhibition of osteolytic bone metastases in human MDA-MB-231 cells xenografted in athymic nude mouse left cardiac ventricle assessed as reduction in lytic bone lesion area at 25 to 50 mg/kg, ip administered every other day for 3 weeks measured on day 16 relative to control; format: functional, Heart left ventricle; conditions: dose mg/kg 25-50; route intraperitoneal; method in brief: as §1
# MDA-MB-231 [13] = test: Inhibition of TGF-beta-induced Ets-1 expression in human MDA-MB-231 cells treated 12 hrs before TGF-beta challenge measured after 1 hr by Western blotting
# MDA-MB-231 [14] = test: Inhibition of TGF-beta-induced PTHrP secretion in human MDA-MB-231 cells treated 4 hrs before TGF-beta challenge measured after 24 hrs by radioimmunoassay; format: functional, cell-based; conditions: for minimal effective concentration: read-out: MEC
# Method in brief: (§3)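 MDA-MB-231 plated at 5 × 10^4 cells/cm2 and held overnight in DMEM with 10% FBS. Pre-treated 4 h with compound (0.1–100 μM in methods; 0.1–300 μM in legend) in 2% FBS, then recombinant human TGF-β1 (5 ng/mL) or medium alone for 24 h. PTHrP measured in conditioned media by radioimmunoassay, n = 4 wells/group. IC50 from four-parameter logistic fit.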
# MDA-MB-231 [15] = test: Inhibition of osteolytic bone metastases in human MDA-MB-231 cells xenografted in athymic nude mouse left cardiac ventricle assessed as improvement in host survival at 25 to 50 mg/kg, ip administered every other day for 3 weeks measured on day 16 relative to vehicle-treated control; format: functional, organism-based; conditions: Heart left ventricle
# Method in brief: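 Intracardiac MDA-MB-231 nude mice (n = 11/group) dosed ip every other day for 3 weeks. Survival shown by Kaplan–Meier and analyzed by logrank test with post-hoc logrank test for trend.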
# MDA-MB-231 [16] = test: Inhibition of osteolytic bone metastases in human MDA-MB-231 cells xenografted in athymic nude mouse left cardiac ventricle assessed as reduction of bone-tumor interface at 50 mg/kg, ip administered every other day for 3 weeks; format: functional; conditions: MDA-MB-231, Heart left ventricle, 504 h, route intraperitoneal
# Method in brief: (§4)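 Intracardiac MDA-MB-231 model in nude mice, dosed ip every other day for 21 days. Mid-sagittal tibia and femur sections TRAP-stained. TRAP+ multinucleated (>3 nuclei) cells counted at 40x along the tumor-bone interface. Expressed as osteoclasts per mm of interface.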
# MDA-MB-231 [17] = test: Inhibition of osteolytic bone metastases in human MDA-MB-231 cells xenografted in athymic nude mouse left cardiac ventricle assessed as reduction of bone-tumor interface at 25 mg/kg, ip administered every other day for 3 weeks; format: functional; conditions: MDA-MB-231, Heart left ventricle, 504 h, route intraperitoneal; method in brief: as §4
# MDA-MB-231 [18] = test: Inhibition of osteolytic bone metastases in human MDA-MB-231 cells xenografted in athymic nude mouse left cardiac ventricle assessed as reduction in lytic bone lesion area at 25 to 50 mg/kg, ip administered every other day for 3 weeks measured on day 21 relative to control; format: functional, Heart left ventricle; conditions: dose mg/kg 25-50; route intraperitoneal; method in brief: as §1
# MDA-MB-231 [19] = test: Inhibition of osteolytic bone metastases in human MDA-MB-231 cells xenografted in athymic nude mouse left cardiac ventricle assessed as effect on tumor burden at 25 to 50 mg/kg, ip administered every other day for 3 weeks by histological analysis; format: functional, organism-based; conditions: Heart left ventricle
# Method in brief: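 Intracardiac MDA-MB-231 model in female nude mice, dosed ip every other day for 21 days, n = 11/group. Hindlimbs harvested day 21, formalin-fixed and EDTA-decalcified. Tumor area measured blinded on mid-sagittal 5 μm H&E sections of tibiae and femora at 10x magnification.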
# MDA-MB-231 [20] = test: Inhibition of TGF-beta-induced PTHrP secretion in human MDA-MB-231 cells at 100 uM treated 4 hrs before TGF-beta challenge measured after 24 hrs by radioimmunoassay; format: functional, cell-based; method in brief: as §3
# Mus musculus [21] = test: Toxicity in human MDA-MB-231 cells xenografted athymic nude mouse left cardiac ventricle assessed as effect on liver weight at 25 mg/kg, ip administered every other day for 3 weeks (reference value: 1 +/- 0.10 gram); format: organism-based, Heart; parameters: dose 25 mg/kg, route intraperitoneal; conditions: in vivo, 504 h
# MDA-MB-231 [22] = test: Inhibition of osteolytic bone metastases in human MDA-MB-231 cells xenografted in athymic nude mouse left cardiac ventricle assessed as improvement in body weight at 25 to 50 mg/kg, ip administered every other day for 3 weeks measured on day 16 relative to vehicle-treated control; format: functional, organism-based; conditions: Heart left ventricle
# [23] = biological target: Mothers against decapentaplegic homolog 3 (Homo sapiens) (UniProt P84022); test: Inhibition of TGF-beta-induced Smad3 phosphorylation in human MDA-MB-231 cells treated 12 hrs before TGF-beta challenge measured after 1 hr by Western blotting; format: cell-based; method in brief: as §2
# Chain of Mothers against decapentaplegic homolog 3 (Homo sapiens) (P84022 2-425 limits assumed): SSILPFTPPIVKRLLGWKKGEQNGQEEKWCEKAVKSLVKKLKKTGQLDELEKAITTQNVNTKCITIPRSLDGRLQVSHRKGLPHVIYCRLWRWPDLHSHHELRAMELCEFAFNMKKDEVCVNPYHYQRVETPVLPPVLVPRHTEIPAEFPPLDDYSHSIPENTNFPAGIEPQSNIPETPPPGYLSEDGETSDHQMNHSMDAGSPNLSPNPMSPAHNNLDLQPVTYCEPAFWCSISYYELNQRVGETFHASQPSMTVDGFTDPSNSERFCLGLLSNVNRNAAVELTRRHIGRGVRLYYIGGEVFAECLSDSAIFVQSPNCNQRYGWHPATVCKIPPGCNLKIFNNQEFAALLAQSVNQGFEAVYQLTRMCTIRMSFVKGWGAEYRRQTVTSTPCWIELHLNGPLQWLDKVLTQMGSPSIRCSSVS
# Mus musculus [24] = test: Toxicity in human MDA-MB-231 cells xenografted athymic nude mouse left cardiac ventricle assessed as effect on white blood cells at 50 mg/kg, ip administered every other day for 3 weeks (reference value: 5.84 +/- 1.3 K/uL); conditions: in vivo, 504 h
# Mus musculus [25] = test: Toxicity in human MDA-MB-231 cells xenografted athymic nude mouse left cardiac ventricle assessed as effect on bone-forming osteoblast cell at 25 to 50 mg/kg, ip administered every other day for 3 weeks; format: organism-based, Heart; parameters: dose 25-50 mg/kg, route intraperitoneal; conditions: in vivo, 504 h
# Mus musculus [26] = test: Toxicity in human MDA-MB-231 cells xenografted athymic nude mouse left cardiac ventricle assessed as effect on alanine aminotransferase at 25 mg/kg, ip administered every other day for 3 weeks (reference value: 7.04 +/- 2.2 U/L); format: organism-based, Heart; parameters: dose 25 mg/kg, route intraperitoneal; conditions: in vivo, 504 h
# Mus musculus [27] = test: Toxicity in human MDA-MB-231 cells xenografted athymic nude mouse left cardiac ventricle assessed as effect on spleen weight at 50 mg/kg, ip administered every other day for 3 weeks (reference value: 0.134 +/- 0.02 gram); format: organism-based; parameters: dose 50 mg/kg, route intraperitoneal; conditions: in vivo, 504 h
# Mus musculus [28] = test: Toxicity in human MDA-MB-231 cells xenografted athymic nude mouse left cardiac ventricle assessed as effect on spleen weight at 25 mg/kg, ip administered every other day for 3 weeks (reference value: 0.134 +/- 0.02 gram); format: organism-based; parameters: dose 25 mg/kg, route intraperitoneal; conditions: in vivo, 504 h
# Mus musculus [29] = test: Toxicity in human MDA-MB-231 cells xenografted athymic nude mouse left cardiac ventricle assessed as effect on alanine aminotransferase at 50 mg/kg, ip administered every other day for 3 weeks (reference value: 7.04 +/- 2.2 U/L); format: organism-based, Heart; parameters: dose 50 mg/kg, route intraperitoneal; conditions: in vivo, 504 h
inhibition [6],inhibition [10],IC50 (MDA-MB-231 [14]) [µM],SMILES,MTC (MDA-MB-231 [1]) [µM],Activity (Mus musculus [2]) [g],Activity (Mus musculus [3]) [%],inhibition (INH) (MDA-MB-231 [4]) [%],Activity (Mus musculus [5]) [K/uL],Activity (Mus musculus [7]) [K/uL],Activity (Mus musculus [8]) [%],Activity (Mus musculus [9]),Activity (Mus musculus [11]) [K/uL],inhibition (INH) (MDA-MB-231 [12]) [%],inhibition (MDA-MB-231 [13]),inhibition (MDA-MB-231 [14]),minimal effective concentration (MDA-MB-231 [14]) [µM],Activity (MDA-MB-231 [15]),inhibition in vivo at 50 mg/kg (MDA-MB-231 [16]) [%],inhibition in vivo at 25 mg/kg (MDA-MB-231 [17]) [%],inhibition (INH) (MDA-MB-231 [18]) [%],other results
inactive,Active,24,COc1cc(/C=C/C(O)=C/C(=O)/C=C/c2ccc(O)cc2)ccc1O [DEMETHOXYCURCUMIN],82,1.1,30.6,>50,589,4.69,31.1,inactive,485,51,Active,Dose-dependent effect,13,Active,48,53,57,inhibition (MDA-MB-231 [19]): inactive; inhibition (MDA-MB-231 [20]): Active; Activity (Mus musculus [21]): 0.987 g; Activity (MDA-MB-231 [22]): Active; inhibition [23]: Active; Activity (Mus musculus [24]): 6.83 K/uL; Activity (Mus musculus [25]): Non-toxic; Activity (Mus musculus [26]): 7.13 U/L; Activity (Mus musculus [27]): 0.139 g; Activity (Mus musculus [28]): 0.129 g; Activity (Mus musculus [29]): 5.02 U/L
inactive,Active,24,COc1cc(/C=C/C(=O)CC(=O)/C=C/c2ccc(O)c(OC)c2)ccc1O [CURCUMIN],82,1.1,30.6,>50,589,4.69,31.1,inactive,485,51,Active,Dose-dependent effect,13,Active,48,53,57,inhibition (MDA-MB-231 [19]): inactive; inhibition (MDA-MB-231 [20]): Active; Activity (Mus musculus [21]): 0.987 g; Activity (MDA-MB-231 [22]): Active; inhibition [23]: Active; Activity (Mus musculus [24]): 6.83 K/uL; Activity (Mus musculus [25]): Non-toxic; Activity (Mus musculus [26]): 7.13 U/L; Activity (Mus musculus [27]): 0.139 g; Activity (Mus musculus [28]): 0.129 g; Activity (Mus musculus [29]): 5.02 U/L
